Measured values published in the array DNA melting data of Ke et al. (doi:10.1101/2024.01.08.574731).

How the values were obtained:
[1] = folding enthalpy; higher = less favourable; fluorescence melt of hairpins on a sequencing array, two-state fit; conditions: sodium 0.088 M
Procedure, shortened: (§1)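 Two-state fits, bootstrapped, provided melting temperature and folding enthalpy from Cy3 fluorescence normalised to pre-quench Cy3 and to control constructs. Library hairpins with annealed Cy3 and quencher oligos were imaged on a sequenced MiSeq flow cell in 50 mM Na-HEPES pH 8.0, 25 mM NaCl, at 2.5 °C intervals up to 60 °C. Four replicates were combined with inverse-variance weighting. A 9.35 °C upward shift was applied to fitted temperatures to match UV melts.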

[2] = melting temperature; fluorescence melt of hairpins on a sequencing array, two-state fit, raised by 9.35 °C to match UV melts; conditions: sodium 0.088 M
Procedure, shortened: as §1

Sequence: GATCACGAAAGTGGAATC ((((((....)))..)))
- folding enthalpy [1]: -10.3 kcal/mol
- Tm [2]: 32.1 °C

Sequence: GATCACGAAAGTGGCATC ((((((....)))..)))
- folding enthalpy [1]: -12.3 kcal/mol
- Tm [2]: 30.3 °C

Sequence: GATCACGAAAGTGGTATC ((((((....)))..)))
- folding enthalpy [1]: -13.5 kcal/mol
- Tm [2]: 34.1 °C

Sequence: GATCACGAAAGTGTATC ((((((....))).)))
- folding enthalpy [1]: -20.6 kcal/mol
- Tm [2]: 44 °C

Sequence: GATCACGAAAGTGTCATC ((((((....)))..)))
- folding enthalpy [1]: -13.8 kcal/mol
- Tm [2]: 31.5 °C

Sequence: GATCACGACGTGATC ((((((...))))))
- folding enthalpy [1]: -30.6 kcal/mol
- Tm [2]: 64.6 °C

Sequence: GATCACGATGTGATC ((((((...))))))
- folding enthalpy [1]: -30.8 kcal/mol
- Tm [2]: 58.5 °C

Sequence: GATCACGCGTGTGATC ((((((....))))))
- folding enthalpy [1]: -38.7 kcal/mol
- Tm [2]: 56.5 °C

Sequence: GATCACGCTTGTGATC ((((((....))))))
- folding enthalpy [1]: -38 kcal/mol
- Tm [2]: 57.7 °C

Sequence: GATCACGGACGTGATC ((((((....))))))
- folding enthalpy [1]: -37.7 kcal/mol
- Tm [2]: 67.2 °C

Sequence: GATCACGGAGGTGATC ((((((....))))))
- folding enthalpy [1]: -37.9 kcal/mol
- Tm [2]: 64.3 °C

Sequence: GATCACGGCGTGATC ((((((...))))))
- folding enthalpy [1]: -38 kcal/mol
- Tm [2]: 61.3 °C

Sequence: GATCACGGCTGTGATC ((((((....))))))
- folding enthalpy [1]: -44.5 kcal/mol
- Tm [2]: 62.3 °C

Sequence: GATCACGGGCGTGATC ((((((....))))))
- folding enthalpy [1]: -40.4 kcal/mol
- Tm [2]: 57.8 °C

Sequence: GATCACGGGGGTGATC ((((((....))))))
- folding enthalpy [1]: -36.7 kcal/mol
- Tm [2]: 56.8 °C

Sequence: GATCACGTCTGTGATC ((((((....))))))
- folding enthalpy [1]: -37.7 kcal/mol
- Tm [2]: 59.5 °C

Sequence: GATCACGTTCGTGATC ((((((....))))))
- folding enthalpy [1]: -39.4 kcal/mol
- Tm [2]: 62.6 °C

Sequence: GATCACTACAGTGATC ((((((....))))))
- folding enthalpy [1]: -40.5 kcal/mol
- Tm [2]: 60.6 °C

Sequence: GATCACTACCGTGATC ((((((....))))))
- folding enthalpy [1]: -41.2 kcal/mol
- Tm [2]: 55.3 °C

Sequence: GATCACTAGTGTGATC ((((((....))))))
- folding enthalpy [1]: -37.6 kcal/mol
- Tm [2]: 55.1 °C

Sequence: GATCACTATGTGATC ((((((...))))))
- folding enthalpy [1]: -38.8 kcal/mol
- Tm [2]: 61.1 °C

Sequence: GATCACTCCGTGATC ((((((...))))))
- folding enthalpy [1]: -44 kcal/mol
- Tm [2]: 59.2 °C

Sequence: GATCACTCGTGTGATC ((((((....))))))
- folding enthalpy [1]: -37.1 kcal/mol
- Tm [2]: 57.1 °C

Sequence: GATCACTGAGTGATC ((((((...))))))
- folding enthalpy [1]: -40.1 kcal/mol
- Tm [2]: 55.2 °C

Sequence: GATCACTGCGGTGATC ((((((....))))))
- folding enthalpy [1]: -38 kcal/mol
- Tm [2]: 61.9 °C

Sequence: GATCACTGTGGTGATC ((((((....))))))
- folding enthalpy [1]: -45.6 kcal/mol
- Tm [2]: 59.4 °C

Sequence: GATCACTTGGTGATC ((((((...))))))
- folding enthalpy [1]: -37.5 kcal/mol
- Tm [2]: 59.1 °C

Sequence: GATCACTTTCGTGATC ((((((....))))))
- folding enthalpy [1]: -36.8 kcal/mol
- Tm [2]: 56.4 °C

Sequence: GATCAGAAACCTGATC ((((((....))))))
- folding enthalpy [1]: -36.9 kcal/mol
- Tm [2]: 44.1 °C

Sequence: GATCAGAAATGATC (((((....)))))
- folding enthalpy [1]: -22.5 kcal/mol
- Tm [2]: 41.1 °C

Sequence: GATCAGAACCCTGATC ((((((....))))))
- folding enthalpy [1]: -39.8 kcal/mol
- Tm [2]: 47 °C

Sequence: GATCAGAACTCTGATC ((((((....))))))
- folding enthalpy [1]: -37.6 kcal/mol
- Tm [2]: 48.4 °C

Sequence: GATCAGAATCTGATC ((((((...))))))
- folding enthalpy [1]: -31.4 kcal/mol
- Tm [2]: 45.4 °C

Sequence: GATCAGAATGCTGATC ((((((....))))))
- folding enthalpy [1]: -28.1 kcal/mol
- Tm [2]: 47 °C

Sequence: GATCAGACCGCTGATC ((((((....))))))
- folding enthalpy [1]: -28.5 kcal/mol
- Tm [2]: 47.8 °C

Sequence: GATCAGACGGCTGATC ((((((....))))))
- folding enthalpy [1]: -52.4 kcal/mol
- Tm [2]: 51.7 °C

Sequence: GATCAGAGACTGATC ((((((...))))))
- folding enthalpy [1]: -31.4 kcal/mol
- Tm [2]: 48 °C

Sequence: GATCAGAGATCTGATC ((((((....))))))
- folding enthalpy [1]: -24.3 kcal/mol
- Tm [2]: 50.1 °C

Sequence: GATCAGAGGACTGATC ((((((....))))))
- folding enthalpy [1]: -32.8 kcal/mol
- Tm [2]: 46.9 °C

Sequence: GATCAGAGGTCTGATC ((((((....))))))
- folding enthalpy [1]: -30.6 kcal/mol
- Tm [2]: 49.5 °C

Sequence: GATCAGAGTACTGATC ((((((....))))))
- folding enthalpy [1]: -37.4 kcal/mol
- Tm [2]: 49 °C

Sequence: GATCAGAGTCCTGATC ((((((....))))))
- folding enthalpy [1]: -38.2 kcal/mol
- Tm [2]: 47.6 °C

Sequence: GATCAGATGCTGATC ((((((...))))))
- folding enthalpy [1]: -30.6 kcal/mol
- Tm [2]: 49.4 °C

Sequence: GATCAGCAACTGATC ((((((...))))))
- folding enthalpy [1]: -33.8 kcal/mol
- Tm [2]: 45.6 °C

Sequence: GATCAGCAATCTGATC ((((((....))))))
- folding enthalpy [1]: -32.5 kcal/mol
- Tm [2]: 47.2 °C

Sequence: GATCAGCACCCTGATC ((((((....))))))
- folding enthalpy [1]: -33.1 kcal/mol
- Tm [2]: 48.7 °C

Sequence: GATCAGCAGACTGATC ((((((....))))))
- folding enthalpy [1]: -42.5 kcal/mol
- Tm [2]: 50.3 °C

Sequence: GATCAGCATGCTGATC ((((((....))))))
- folding enthalpy [1]: -47.5 kcal/mol
- Tm [2]: 60.8 °C
